# PP5 inh – PP5 (human) phosphatase inhibition; purified PP5c, OMFP substrate fluorescence; inhibition, % at 6.7 µM; 320,000 tested, 0.18% active; AID 1987;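 active means inhibition above the campaign's mean inhibition across all tested compounds plus 3 SD, cut at about 9.5% in these data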;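 further: 0% = DMSO only and 100% = 100 µM cantharidin control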
# Apaf-1 inh – human Apaf-1 inhibition. reconstituted apoptosome caspase-3 activity, DEVD-Rh110 fluorescence. inhibition, % at 20 µM. 330,000 tested, 0.71% active. AID 489030; active means inhibition of at least 40% at 20 µM;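 further: plate controls were DMSO wells for no effect and DEVD-CHO caspase inhibitor wells for full effect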
#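 Assay system – apoptosome proteins · Medium – Hepes buffer, pH 7.5 · Also added – cytochrome c with DEVD-Rh110 · Timing – 30 min compound preincubation, 50 min activation, room temperature · Detection – Rh110 fluorescence, excitation 480 nm, emission 540 nm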
# GSTO1 counter – counter-screen for RBBP9 inhibitors: inhibitors of human GSTO1; 300,000 tested, 1.1% active; inhibition, % at 5.96 µM; AID 1974; P78417; recombinant GSTO1, activity-based probe fluorescence polarization;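 active means inhibition above the campaign mean inhibition plus 3 SD, cut at about 35% in these data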;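 further: 0% = GSTO1-1 with DMSO and 100% = wells lacking GSTO1-1 enzyme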
# Target sequence (P78417 whole entry, looked up): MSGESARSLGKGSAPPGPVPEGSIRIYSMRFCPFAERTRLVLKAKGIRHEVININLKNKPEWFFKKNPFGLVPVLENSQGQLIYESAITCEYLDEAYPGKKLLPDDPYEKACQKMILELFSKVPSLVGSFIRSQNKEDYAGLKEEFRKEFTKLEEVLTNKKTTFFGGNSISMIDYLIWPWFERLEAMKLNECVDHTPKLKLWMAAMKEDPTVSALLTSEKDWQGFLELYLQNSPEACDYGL
# PAD4 FP inh – blocks human protein arginine deiminase 4. inhibition, % at 6.36 µM. Q9UM07. recombinant PAD4, RCA probe fluorescence polarization. 330,000 tested, 0.41% active;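 active means percent inhibition above a cutoff equal to the mean of all tested compounds plus 3 SD, cut at about 15% in these data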;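 further: 0% = PAD4 with RCA probe and DMSO and 100% = probe without PAD4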
# Fh CTSL1 inh – blocks F. hepatica cathepsin L1 in PFM18AAP counter-screen; recombinant F. hepatica cathepsin L1, Z-Leu-Arg-MCA fluorescence; 300,000 tested, 0.49% active; AID 1906; inhibition, % at 5.96 µM;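 active means inhibition above the mean of all tested compounds plus 3 SD, set per screening campaign, cut at about 17% in these data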;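 further: 0% = plate median of test compound wells and 100% = 1 µM Z-Phe-Ala-diazomethylketone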
# UCH37 DUB inh – inhibitors of human deubiquitinating enzyme UCH37; Q9Y5K5; purified proteasome/UCH37, Ub-AMC cleavage fluorescence; inhibition, % (no concentration beside the values); 330,000 tested, 0.33% active; AID 588478;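 active means mean inhibition over replicate wells above about 20%, limit read from the data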;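 further: 0% = compound-free wells with enzyme and 100% = wells lacking proteasome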
#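 Schedule: 30 min plus 25 min, room temperature / Material: human UCH37 within purified proteasomes / Technique: AMC fluorescence intensity at 355/460 nm / Buffer or medium: pH 7.4 Tris-HCl (50 mM) with ovalbumin, ATP-MgCl2, DTT / Controls: wells without proteasome as full block, compound-free enzyme plus substrate as uninhibited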
# * hit, by the source's call; · = not tested or not shown. Shown are actives, neighbours in structure and some others; about 2% of the full set was active somewhere.
SMILES,PP5 inh,Apaf-1 inh,GSTO1 counter,PAD4 FP inh,Fh CTSL1 inh,UCH37 DUB inh
COc1ccc(C2/C=C\CN(C(=O)Nc3ccccc3)CC(=O)N2Cc2ccc(F)cc2)cc1 (configuration not stated),2,8,36*,2,-2,-1
O=[N+]([O-])c1cccc(C(=NN=Cc2ccccc2Br)C23CN4CN(CN(C4)C2)C3)c1,·,·,·,·,·,4
Cc1ccc(S(=O)(=O)c2nc(C)oc2NCc2ccccc2)cc1,3,-14,2,5,35*,·
O=C(NCc1ccccc1)NC12CC3CC(CC(C3)C1)C2,2,1,35*,5,4,-2
CCc1nnc(NC(=O)CSc2nnc(COc3cccc(C)c3)o2)s1,2,7,35*,-1,-4,0
Cc1ccc(Sc2ccc([N+](=O)[O-])cc2[N+](=O)[O-])nc1,1,17,13,1,-4,8
COc1cc(C(=O)NN=Cc2ccc3c(c2)c2ccccc2n3C)ccc1O,·,·,·,·,·,-136
CC(=NNc1nc(-c2cc(C)ccc2C)cs1)c1cc2c(ccc3ccccc32)oc1=O,·,·,·,·,·,-28
CC(=O)Nc1ccc(N(C(=O)Cn2nnc3ccccc32)C(C(=O)NC2CCCC2)c2ccc(O)c(O)c2)cc1 (configuration not stated),1,7,43*,-2,-1,1
Cc1cc(/C=N/NC(N)=S)c(C)n1-c1cccc(Cl)c1,0,12,3,-3,14,·
CON=CC(c1ncc(C(F)(F)F)cc1Cl)S(=O)(=O)c1ccccc1 (configuration not stated),·,·,·,·,·,4
N#Cc1c(N(CCO)CCO)nc(N)c2c(N)nc3c(c12)CC(=O)N3CC1CCCO1 (configuration not stated),8,98*,32,1,-3,-177
Cc1cccc(NS(=O)(=O)c2cc(C(=O)NCCC3=CCCCC3)ccc2Cl)c1,3,4,-7,-3,4,21*
CC(CC(=O)Nc1cc(C)ccn1)=NNC(=O)c1cccc(F)c1,·,·,·,·,·,1
CC(=O)Nc1ccc(NS(=O)(=O)c2cccc3nonc23)cc1,-3,1,6,-5,17*,5
CCSCCC(NC1=CC(=O)CC(C)(C)C1)C(=O)O (configuration not stated),0,49*,-3,0,4,-6
C#CCOCCOCCOCCNc1nc(N2CCN(C(=O)CCCCCCCCCCNC(=O)[C@H](CO)n3cc(CCCSC)nn3)CC2)nc(N2CCN(C(=O)CCCCCCCCCCNC(=O)[C@H](CCCN=C(N)N)n3cc(C[C@@H](C)CC)nn3)CC2)n1,7,45*,-4,-12,-2,·
CC(=O)Nc1ccc(C(=O)NN=Cc2ccccc2OC(=O)c2ccc(Cl)cc2)cc1,·,·,·,·,·,-5
COC(=O)C1=C(C)N(Cc2ccccc2)C(=S)N[C@H]1c1cccc(C(F)(F)F)c1,·,14,·,-4,·,0
COc1ccc(-c2noc3c2-c2nc(C(C)C)sc2CC3)cc1,-6,14,10,-3,7,1
COc1ccc(Cc2nnc(NC(=O)Cc3cccs3)s2)cc1OC,5,12,37*,-6,-2,2
COc1ccccc1C(=O)N/C(=C\c1ccccc1)C(=O)NCc1ccco1,-3,8,3,6,17*,2
O=C(NCN1C(=O)C2C3C=CC(C3)C2C1=O)Nc1ccccn1 (configuration not stated),2,-1,12,-6,-3,4
O=C1c2ccccc2-c2c1nc1c([n+]2[O-])CCCC1,-3,42*,15,-18,1,3
CCn1c2ccccc2c2cc(C=NNC(=O)c3ccccc3C)ccc21,·,·,·,·,·,-34
SMILES,PP5 inh,Apaf-1 inh,GSTO1 counter,PAD4 FP inh,Fh CTSL1 inh,UCH37 DUB inh
COc1ccc2ccccc2c1C(=O)/C=C\c1ccoc1,0,11,13,1,23*,9
Fc1ccc(Nc2nc(-c3ccncc3)cs2)cc1,3,0,-1,0,-7,1
CC(CC(=O)NCc1ccco1)=NNC(=O)CC#N,·,·,·,·,·,0
O=C(O)C1C2CCC(O2)C1C(=O)Nc1ccc(OC(F)F)cc1 (configuration not stated),68*,-13,10,0,0,·
CCCN1CCN(C(=O)c2oc3c(Cl)cccc3c2C)CC1,-2,4,-5,0,2,3
Cc1ccc(OCc2nnc(SCC(=O)CC(=O)Nc3ccccc3)o2)cc1,-2,16,15,-11,25*,5
COc1ccc(CC(=O)NN=C(C)c2cccs2)cc1,·,·,·,·,·,0
CCOC(=O)C(=NNC(=O)c1ccccc1)c1ccccc1,·,·,·,·,·,2
COC(=O)CN(C)C(=O)c1ccc(OC)c(OC2CCN(C(C)C)CC2)c1,-8,4,-2,1,52*,5
COC(=O)c1cc[n+](CC(=O)c2ccccc2)cc1,1,6,9,1,0,23*
NC(=NS(=O)(=O)c1ccccc1)c1ccc([N+](=O)[O-])cc1,·,·,·,·,·,2
COc1ccc(C(=O)/C=C/c2ccc(OC)cc2OC)c(O)c1,4,0,-1,4,-3,2

# High-throughput results as filed in PubChem BioAssay.
